Compound activity (PubChem BioAssay)
UBC13 inh: UBC13 polyubiquitin chain formation inhibitors, primary screen, biochemical, TR-FRET, uHTS; inhibition, % at 20 µM; Ubiquitin-conjugating enzyme E2 N (Homo sapiens), P61088; AID 485273, 2010; hit rate 0.47% among 330,000; in the data active = inhibition above about 45%, passing the limit was not always enough
Target sequence (P61088 whole entry, looked up): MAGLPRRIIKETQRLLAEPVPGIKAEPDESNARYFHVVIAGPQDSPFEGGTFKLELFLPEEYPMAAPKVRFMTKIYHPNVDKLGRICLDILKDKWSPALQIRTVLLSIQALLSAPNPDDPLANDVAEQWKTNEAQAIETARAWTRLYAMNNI
SENP8 block-1: SENP8 protease inhibitors, primary screen, biochemical, luminescence. Sentrin-specific protease 8 (Homo sapiens), Q96LD8. hit rate 1.2% among 330,000. inhibition, % at 10 µM. purified SENP8, Z-RLRGG-aminoluciferin cleavage; in the data active = inhibition above about 50%
Target sequence (Q96LD8 whole entry, looked up): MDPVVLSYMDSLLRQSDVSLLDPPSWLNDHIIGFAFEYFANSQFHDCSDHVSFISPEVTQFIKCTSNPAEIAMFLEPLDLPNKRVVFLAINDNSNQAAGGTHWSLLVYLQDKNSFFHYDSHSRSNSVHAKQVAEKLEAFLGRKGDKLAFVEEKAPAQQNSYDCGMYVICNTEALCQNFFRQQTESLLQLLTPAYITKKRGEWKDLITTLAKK
SENP7 inh: SENP7 protease inhibitors, primary screen, biochemical, luminescence, uHTS | Sentrin-specific protease 7 (Homo sapiens), Q9BQF6 | recombinant SENP7, Z-RLRGG-aminoluciferin luminescence, 40 min | inhibition, % at 5 µM | hit rate 1.5% among 330,000;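 active = inhibition above about 50% at the single test dose, limit read from the data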;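 also: plate controls were DMSO with enzyme for no effect and no enzyme buffer wells for full effect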
Target sequence (Q9BQF6 706-1050 limits assumed): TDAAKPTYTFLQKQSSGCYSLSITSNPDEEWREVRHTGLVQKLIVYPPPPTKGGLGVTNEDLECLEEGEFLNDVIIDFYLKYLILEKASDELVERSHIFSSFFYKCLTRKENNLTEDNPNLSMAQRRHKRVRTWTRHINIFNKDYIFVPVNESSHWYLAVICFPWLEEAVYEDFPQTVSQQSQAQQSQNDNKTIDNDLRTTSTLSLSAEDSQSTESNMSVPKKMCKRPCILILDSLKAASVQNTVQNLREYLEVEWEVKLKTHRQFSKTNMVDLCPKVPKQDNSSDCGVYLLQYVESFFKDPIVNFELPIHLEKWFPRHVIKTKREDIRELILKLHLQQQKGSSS
SENP6 block: SENP6 protease inhibitors, primary screen, biochemical, luminescence, uHTS. Sentrin-specific protease 6 (Homo sapiens), Q9GZR1. Recombinant SENP6 catalytic domain, aminoluciferin luminescence. inhibition, % at 10 µM. hit rate 1.8% among 330,000;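 active = inhibition above about 50% at the single tested dose, limit read from the data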;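 also: plate controls were DMSO wells with enzyme for no effect and DMSO wells lacking enzyme for full effect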
Apaf-1 inh: inhibitors of human Apaf-1 apoptosome, primary screen, biochemical, DEVD-Rh110 fluorescence, uHTS | reconstituted apoptosome caspase-3 activity | inhibition, % at 20 µM | hit rate 0.71% among 330,000; active = inhibition of at least 40% at 20 µM;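 also: plate controls were DMSO wells for no effect and DEVD-CHO caspase inhibitor wells for full effect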
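Material: cell-free apoptosome with Apaf-1, procaspase-3 and caspase-9; Buffer or medium: Hepes pH 7.5 with detergent and BSA; Reagent: cytochrome c trigger plus (Z-DEVD)2-Rh110 caspase-3 substrate; Times: compound with Apaf-1, dATP, procaspase-3 30 min, then 50 min reaction, room temperature; Technique: Rh110 fluorescence intensity.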
SENP8 block-2: human SENP8 protease inhibitors, primary screen, biochemical, fluorescence, Nedd8 protein substrate, uHTS; Sentrin-specific protease 8 (Homo sapiens), Q96LD8; recombinant SENP8; inhibition, % at 20 µM; hit rate 0.64% among 360,000; in the data active = inhibition mostly above about 40%, no sharp cut-off; inactive = mostly below about 27%
SENP8 confirm: SENP8 protease inhibitors, retest, confirmation, biochemical, luminescence, single concentration | shares compounds with SENP7 inh | Recombinant SENP8, Z-RLRGG-aminoluciferin luminescence, 60 min | inhibition, % at 12.5 µM | hit rate 40% among 6,200 | AID 488912, 2010;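 active = mean inhibition across replicates above about 50%, limit read from the data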
SENP6 confirm: SENP6 protease inhibitors, confirmation, biochemical, luminescence, single concentration; inhibition, % at 12.5 µM; recombinant SENP6, Z-RLRGG-aminoluciferin luminescence; shares compounds with SENP7 inh; hit rate 58% among 6,200
SENP7 confirm: SENP7 protease inhibitors, retest, confirmation, biochemical, luminescence, single concentration; inhibition, % at 12.5 µM; hit rate 69% among 6,200; shares compounds with SENP7 inh; recombinant SENP7, Z-RLRGG-aminoluciferin luminescence, 40 min
Casp3 SENP sel: caspase-3 protease inhibitors, confirmation, selectivity assay for SENP inhibitor project, biochemical, single concentration; shares compounds with SENP7 inh; purified caspase-3, Z-DEVD-aminoluciferin luminescence, 60 min; inhibition, % at 12.5 µM; hit rate 60% among 6,200; AID 488918, 2010;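 active = mean inhibition above about 50%, limit read from the data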;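 also: plate controls were enzyme with DMSO for no effect and wells without caspase-3 for full effect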
Luc interf: counter-screen for SENP inhibitors: luminescence interference; inhibition, % at 12.5 µM; Pre-incubated SENP8/Z-RLRGG-aminoluciferin, luciferase luminescence interference; hit rate 39% among 6,200; shares compounds with SENP7 inh; AID 488919;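 active = mean inhibition above about 50% when retested at one dose, limit read from the data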;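 also: plate controls were DMSO wells with completed reaction for no effect and substrate without enzyme for full effect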
An asterisk follows results filed as active; · = no result given. Hits are enriched below; roughly 3.1% of the tested compounds scored in any of these assays.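 The calls were made as follows, unless noted: active = mean inhibition above about 50% in the one-dose retest (limit read from the data); inactive = the rest.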

SMILES	UBC13 inh	SENP8 block-1	SENP7 inh	SENP6 block	Apaf-1 inh	SENP8 block-2	SENP8 confirm	SENP6 confirm	SENP7 confirm	Casp3 SENP sel	Luc interf
O=C(Nc1ccncc1)c1ccc2ccccc2c1	-12.4	-10.2	15.8	-13.6	3.1	16.7	·	·	·	·	·
CC(=O)NC(c1ccccc1)c1cc(Cl)c2cccnc2c1O (stereo not drawn)	-13.9	-10.8	11.1	-4.3	-3.1	16.4	·	·	·	·	·
CCOC(=O)c1sc(NC(=O)Nc2ccccc2Cl)cc1C	-21.4	94.6*	99.1*	94.8*	8.3	-40.9	94.9*	96.3*	99.6*	88.7*	42.6
C/C(=N/NC(=O)c1cccs1)c1c(C)[nH]n(-c2nc3ccccc3s2)c1=O	-3.6	92.8*	99.2*	96.7*	-5.4	-372.3	90.3*	81.1*	93.8*	97.8*	66.5*
O=C(CNc1ccc(Br)cc1)c1ccccc1	-10.0	47.9	32.1	71.4*	2.9	19.3	9.1	13.9	20.7	21.3	12.5
N#C/C(=C\c1ccc(O)c(Br)c1)C(=O)N1CCCCC1	-6.5	-1.5	13.2	7.3	-3.8	-21.9	·	·	·	·	·
c1ccc2c(c1)Cn1nnnc1-2	-7.9	-8.0	-12.3	2.8	6.1	2.5	·	·	·	·	·
CN(C)c1ccc(N=Nc2cccc(F)c2)cc1	-84.7	86.9*	94.7*	93.9*	10.4	30.9	6.2	72.6*	56.2*	58.9*	63.8*
COc1cc(Cl)ccc1OC1(C)CCN(Cc2cccn2-c2nccs2)C1 (stereo not drawn)	·	·	·	·	·	23.3	·	·	·	·	·
NS(=O)(=O)c1ccc(N/N=C/c2ccc(C(=O)O)cc2)c([N+](=O)[O-])c1	-112.3	0.7	-2.2	-4.7	-1.8	29.0	·	·	·	·	·
COCC(C)NC(=O)c1noc2c1CCc1cc(OC)ccc1-2 (stereo not drawn)	7.2	12.5	51.6*	53.1*	-15.3	1.8	36.0	14.3	73.9*	73.3*	60.5*
CCOC(=O)N1CCN(C(=O)c2noc3c2COc2ccccc2-3)CC1	16.5	42.9	53.7*	60.9*	2.5	-3.3	43.5	38.0	77.6*	75.1*	24.8
COc1ccc2oc(C(=O)Nc3nc(C)cs3)c(C)c2c1	0.4	43.4	60.8*	46.0	-16.8	-347.8	17.0	37.0	72.3*	54.8*	34.0
Cc1cc(C)n2c(NC3CCCCC3)c(-c3cccnc3)nc2n1	·	·	·	·	·	-97.8	·	·	·	·	·
CS(=O)(=O)c1ccc(C(=O)Nc2cccc(-c3nc4ccccc4[nH]3)c2)cc1	5.2	15.9	-0.4	15.6	6.1	1.6	·	·	·	·	·
OCCNc1ncnc2c1ncn2[C@H]1CN(Cc2ccncc2)C[C@@H](CO)O1	·	·	·	·	·	11.2	·	·	·	·	·
CCCC[n+]1ccn(-c2nc3ccccc3nc2[N-]S(=O)(=O)c2ccc(Br)cc2)c1	24.1	1.9	0.7	-28.9	-12.8	-478.7	·	·	·	·	·
CCOC(=O)CCCCCC(=O)Nc1ccc2c(c1)C(=O)N([C@H](C)CO)C[C@H](C)[C@H](CN(C)C(=O)C1CCCCC1)OCCCC[C@@H](C)O2	·	·	·	·	·	8.9	·	·	·	·	·
COC(=O)C[C@@H]1CC[C@H](NC(=O)Nc2ccc(OC)cc2)[C@@H](CO)O1	·	·	·	·	·	14.3	·	·	·	·	·
CN(C)c1ccc(C=Nc2cnn(C)c2C(N)=O)cc1	-1.0	67.6*	77.5*	73.0*	-8.7	-49.3	10.2	44.9	78.5*	62.5*	24.0
O=C(O)c1ccc(N/C(=N\S(=O)(=O)c2ccc(Cl)cc2)c2ccccc2)cc1	-10.1	-9.2	-4.4	-21.5	4.7	16.0	·	·	·	·	·
Cc1ccc(/C=N/Nc2cn[nH]c(=O)n2)o1	-15.0	1.2	0.6	-14.6	-8.8	19.2	·	·	·	·	·
O=C(NCCCN1CCOCC1)c1ccccc1N1C(=O)[C@@H]2Cc3c([nH]c4ccccc34)C(c3ccccc3)N2C1=O (stereo partly drawn)	·	·	·	·	·	13.3	·	·	·	·	·
CCSc1nsc(NC(=O)Nc2ccccc2F)n1	10.7	36.3	49.7	65.2*	-5.9	11.4	28.3	42.0	79.4*	47.7	14.8
COc1ccc(C(=O)/C=C/c2ccc(N3CCCCC3)c([N+](=O)[O-])c2)cc1	-11.3	-7.3	0.8	-26.3	16.8	20.0	·	·	·	·	·
SMILES	UBC13 inh	SENP8 block-1	SENP7 inh	SENP6 block	Apaf-1 inh	SENP8 block-2	SENP8 confirm	SENP6 confirm	SENP7 confirm	Casp3 SENP sel	Luc interf
O=C(Nc1ccccc1C(=O)O)c1ccc(NC(=O)C2CC2)cc1	-3.9	60.8*	49.7	67.5*	6.8	-3.4	75.8*	75.0*	93.6*	88.2*	83.2*
O=C(N/N=C/c1ccc(N2CCOCC2)cc1)c1cccs1	-5.2	63.5*	75.8*	74.5*	0.8	-375.8	67.4*	68.6*	92.2*	89.8*	70.3*
CN(C)c1ccc(C(=O)Nc2nc3c(s2)CCCC3)cc1	25.8	93.7*	98.1*	95.4*	30.5	-397.2	13.5	69.3*	82.2*	58.5*	38.1
Cc1ccsc1C=Nc1ccc(O)cc1	-17.9	8.2	37.5	68.3*	93.7*	97.1*	29.0	15.5	-14.4	12.9	6.2
CCc1ccc(C2=NN(C(C)=O)C(c3ccco3)C2)cc1 (stereo not drawn)	-0.7	82.7*	80.5*	81.7*	18.0	-0.6	92.1*	92.0*	99.1*	90.0*	92.3*
COc1cc2sc3cc(NCc4ccc5c(c4)OCO5)ccc3c(=O)c2cc1OC	15.9	44.3	70.1*	-24.7	20.4	-494.2	-23.7	-13.8	-3.1	7.0	18.3
O=c1c2cc(F)ccc2sn1-c1ccc(F)cc1	-7.3	87.9*	44.1	93.5*	4.8	6.9	91.5*	92.6*	99.7*	92.5*	85.8*
NC(=O)c1ccsc1NC(=O)c1ccc2c(c1)CCCC2	15.5	96.0*	99.1*	95.8*	23.7	-177.5	97.3*	97.3*	101.4*	95.5*	67.3*
N#C/C(=C(/O)c1ccco1)c1nc2ccccc2s1	-12.0	81.4*	56.7*	90.0*	9.2	-36.5	90.7*	90.7*	99.7*	91.0*	74.4*
O=C(NNC(=O)c1cc2ccccc2o1)c1ccc(F)cc1	-1.7	-1.3	5.5	7.6	-5.9	-58.1	·	·	·	·	·
